Source: ChEMBL document CHEMBL1255410, “Activity of the investigational fluoroquinolone finafloxacin against ciprofloxacin-sensitive and -resistant Acinetobacter baumannii isolates” (2010)
Converted amounts (≈) assume the structure as drawn.

What was measured:
Acinetobacter baumannii [1] = test: Antimicrobial activity against Acinetobacter baumannii isolate 1 at pH 5.8; type: functional
Procedure, shortened: (§1)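 MIC by agar dilution on Mueller-Hinton agar acidified to pH 5.8 with HCl before antibiotic-containing plates were poured. Agar pH was rechecked once the agar had solidified. Isolates had characterized gyrA/parC genes. Plates for both drugs were made the same day from fresh media, and MICs were read in parallel with the standard-pH set.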

Acinetobacter baumannii [2] = test: Antimicrobial activity against Acinetobacter baumannii isolate 13 at pH 5.8; type: functional; procedure, shortened: as §1
Acinetobacter baumannii [3] = test: Antimicrobial activity against Acinetobacter baumannii isolate 38 harboring GyrA Ser83-Leu mutation at pH 5.8; type: functional
Procedure, shortened: (§2)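 Agar dilution MIC on Mueller-Hinton agar. For the acidic condition, HCl was added to bring the agar to pH 5.8 before pouring the antibiotic plates, and the pH was checked after the agar set. The standard condition was pH 7.2. Both drugs' plates were made the same day from fresh medium, and MICs were read at the same time.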

Acinetobacter baumannii [4] = test: Antimicrobial activity against Acinetobacter baumannii isolate 37 harboring GyrA Ser83-Leu mutation at pH 7.2; type: functional; procedure, shortened: as §2
Acinetobacter baumannii [5] = test: Antimicrobial activity against Acinetobacter baumannii isolate 55 harboring GyrA Ser83-Leu and ParC Ser80-Leu mutation at pH 7.2; type: functional
Procedure, shortened: (§3)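 Agar dilution MIC on Mueller-Hinton agar under standard conditions (pH 7.2). Antibiotic-containing plates were made the same day from freshly prepared medium. Agar pH was checked after solidifying. Both fluoroquinolones were tested simultaneously against A. baumannii isolates with characterized gyrA/parC genes. MICs are in μg/ml.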

Acinetobacter baumannii [6] = test: Antimicrobial activity against Acinetobacter baumannii isolate 10 at pH 7.2; type: functional
Procedure, shortened: (§4)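 MIC by agar dilution on Mueller-Hinton agar under standard conditions (pH 7.2), against isolates with characterized gyrA/parC genes. Agar pH was checked after solidifying. Plates for both drugs were prepared the same day from freshly made media, and MICs were determined simultaneously with the pH 5.8 set.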

Acinetobacter baumannii [7] = test: Antimicrobial activity against Acinetobacter baumannii isolate 32 harboring GyrA Ser83-Leu mutation at pH 7.2; type: functional; procedure, shortened: as §2
Acinetobacter baumannii [8] = test: Antimicrobial activity against Acinetobacter baumannii isolate 24 harboring GyrA Ser83-Leu mutation at pH 7.2; type: functional; procedure, shortened: as §4
Acinetobacter baumannii [9] = test: Antimicrobial activity against Acinetobacter baumannii isolate 4 at pH 7.2; type: functional; procedure, shortened: as §2
Acinetobacter baumannii [10] = test: Antimicrobial activity against adeB overexpressing Acinetobacter baumannii isolate 67 harboring GyrA Ser83-Leu and ParC Ser80-Leu mutation at pH 5.8; type: functional
Procedure, shortened: (§5)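 Agar dilution MIC on Mueller-Hinton agar acidified to pH 5.8 with HCl before the antibiotic-containing plates were poured. Agar pH was checked after solidifying. Plates were made the same day from fresh medium. Both fluoroquinolones were tested simultaneously against A. baumannii isolates with characterized gyrA/parC genes. MICs are in μg/ml.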

Acinetobacter baumannii [11] = test: Antimicrobial activity against Acinetobacter baumannii isolate 26 harboring GyrA Ser83-Leu mutation at pH 5.8; type: functional; procedure, shortened: as §1
Acinetobacter baumannii [12] = test: Antimicrobial activity against Acinetobacter baumannii isolate 51 harboring GyrA Ser83-Leu and ParC Ser80-Leu mutation at pH 5.8; type: functional; procedure, shortened: as §2
Acinetobacter baumannii [13] = test: Antimicrobial activity against Acinetobacter baumannii isolate 36 harboring GyrA Ser83-Leu mutation at pH 7.2; type: functional; procedure, shortened: as §2
Acinetobacter baumannii [14] = test: Antimicrobial activity against Acinetobacter baumannii isolate 60 harboring GyrA Ser83-Leu and ParC Ser80-Leu mutation at pH 5.8
Acinetobacter baumannii [15] = test: Antimicrobial activity against Acinetobacter baumannii isolate 2 at pH 5.8; type: functional; procedure, shortened: as §1
Acinetobacter baumannii [16] = test: Antimicrobial activity against Acinetobacter baumannii isolate 48 harboring GyrA Ser83-Leu and ParC Ser80-Leu mutation at pH 7.2; type: functional; procedure, shortened: as §2
Acinetobacter baumannii [17] = test: Antimicrobial activity against Acinetobacter baumannii isolate 28 harboring GyrA Ser83-Leu mutation at pH 7.2; type: functional; procedure, shortened: as §4
Acinetobacter baumannii [18] = test: Antimicrobial activity against Acinetobacter baumannii isolate 56 harboring GyrA Ser83-Leu and ParC Ser80-Leu mutation at pH 5.8; type: functional; procedure, shortened: as §5
Acinetobacter baumannii [19] = test: Antimicrobial activity against Acinetobacter baumannii isolate 16 at pH 7.2; type: functional; procedure, shortened: as §4
Acinetobacter baumannii [20] = test: Antimicrobial activity against Acinetobacter baumannii isolate 1 at pH 7.2; type: functional; procedure, shortened: as §4
Acinetobacter baumannii [21] = test: Antimicrobial activity against Acinetobacter baumannii isolate 12 at pH 5.8; type: functional; procedure, shortened: as §1
Acinetobacter baumannii [22] = test: Antimicrobial activity against Acinetobacter baumannii isolate 34 harboring GyrA Ser83-Leu mutation at pH 7.2; type: functional; procedure, shortened: as §2
Acinetobacter baumannii [23] = test: Antimicrobial activity against Acinetobacter baumannii isolate 58 harboring GyrA Ser83-Leu and ParC Ser80-Leu mutation at pH 7.2; type: functional; procedure, shortened: as §3
Acinetobacter baumannii [24] = test: Antimicrobial activity against Acinetobacter baumannii isolate 59 harboring GyrA Ser83-Leu and ParC Glu84-Lys mutation at pH 5.8; type: functional; procedure, shortened: as §5
Acinetobacter baumannii [25] = test: Antimicrobial activity against Acinetobacter baumannii isolate 39 harboring GyrA Ser83-Leu mutation at pH 5.8; type: functional; procedure, shortened: as §2
Acinetobacter baumannii [26] = test: Antimicrobial activity against Acinetobacter baumannii isolate 26 harboring GyrA Ser83-Leu mutation at pH 7.2; type: functional; procedure, shortened: as §4
Acinetobacter baumannii [27] = test: Antimicrobial activity against Acinetobacter baumannii isolate 59 harboring GyrA Ser83-Leu and ParC Glu84-Lys mutation at pH 7.2; type: functional; procedure, shortened: as §3
Acinetobacter baumannii [28] = test: Antimicrobial activity against Acinetobacter baumannii isolate 10 at pH 5.8; type: functional; procedure, shortened: as §1
Acinetobacter baumannii [29] = test: Antimicrobial activity against Acinetobacter baumannii isolate 13 at pH 7.2; type: functional; procedure, shortened: as §4
Acinetobacter baumannii [30] = test: Antimicrobial activity against Acinetobacter baumannii isolate 51 harboring GyrA Ser83-Leu and ParC Ser80-Leu mutation at pH 7.2; type: functional; procedure, shortened: as §2
Acinetobacter baumannii [31] = test: Antimicrobial activity against Acinetobacter baumannii isolate 11 at pH 7.2; type: functional; procedure, shortened: as §4
Acinetobacter baumannii [32] = test: Antimicrobial activity against Acinetobacter baumannii isolate 25 harboring GyrA Ser83-Leu mutation at pH 5.8; type: functional; procedure, shortened: as §1
Acinetobacter baumannii [33] = test: Antimicrobial activity against Acinetobacter baumannii isolate 44 harboring GyrA Ser83-Leu and ParC Glu84-Lys mutation at pH 7.2; type: functional; procedure, shortened: as §2
Acinetobacter baumannii [34] = test: Antimicrobial activity against Acinetobacter baumannii isolate 15 at pH 5.8; type: functional; procedure, shortened: as §1
Acinetobacter baumannii [35] = test: Antimicrobial activity against Acinetobacter baumannii isolate 35 harboring GyrA Ser83-Leu mutation at pH 5.8; type: functional; procedure, shortened: as §2
Acinetobacter baumannii [36] = test: Antimicrobial activity against Acinetobacter baumannii isolate 29 harboring GyrA Ser83-Leu mutation at pH 7.2; type: functional; procedure, shortened: as §4
Acinetobacter baumannii [37] = test: Antimicrobial activity against Acinetobacter baumannii isolate 31 harboring GyrA Ser83-Leu mutation at pH 5.8; type: functional; procedure, shortened: as §1
Acinetobacter baumannii [38] = test: Antimicrobial activity against Acinetobacter baumannii isolate 14 at pH 7.2; type: functional; procedure, shortened: as §4
Acinetobacter baumannii [39] = test: Antimicrobial activity against Acinetobacter baumannii isolate 5 at pH 7.2; type: functional; procedure, shortened: as §2
Acinetobacter baumannii [40] = test: Antimicrobial activity against Acinetobacter baumannii isolate 55 harboring GyrA Ser83-Leu and ParC Ser80-Leu mutation at pH 5.8; type: functional; procedure, shortened: as §2
Acinetobacter baumannii [41] = test: Antimicrobial activity against Acinetobacter baumannii isolate 33 harboring GyrA Ser83-Leu mutation at pH 5.8; type: functional; procedure, shortened: as §2
Acinetobacter baumannii [42] = test: Antimicrobial activity against Acinetobacter baumannii isolate 25 harboring GyrA Ser83-Leu mutation at pH 7.2; type: functional; procedure, shortened: as §4

Question: `O=C(O)c1cn(C2CC2)c2cc(N3CCNCC3)c(F)cc2c1=O` [CIPROFLOXACIN] was tested. Which MIC (Acinetobacter baumannii [1]) did it give?
Answer: The MIC was 2 µg/mL (≈ 6.04 µM).

Question: What about the MIC (Acinetobacter baumannii [2]) of the same compound?
Answer: Its MIC is 4 µg/mL (≈ 12.1 µM).

Question: And the MIC (Acinetobacter baumannii [3])?
Answer: The MIC was 128 µg/mL (≈ 386 µM).

Question: And the MIC (Acinetobacter baumannii [4])?
Answer: Its MIC is 16 µg/mL (≈ 48.3 µM).

Question: What about the MIC (Acinetobacter baumannii [5]) of the same compound?
Answer: Its MIC is 128 µg/mL (≈ 386 µM).

Question: And the MIC (Acinetobacter baumannii [6])?
Answer: The MIC was 0.25 µg/mL (≈ 0.754 µM).

Question: What about the MIC (Acinetobacter baumannii [7]) of the same compound?
Answer: Its MIC is 16 µg/mL (≈ 48.3 µM).

Question: And the MIC (Acinetobacter baumannii [8])?
Answer: The MIC was 4 µg/mL (≈ 12.1 µM).

Question: What about the MIC (Acinetobacter baumannii [9]) of the same compound?
Answer: Its MIC is 0.12 µg/mL (≈ 0.362 µM).

Question: And the MIC (Acinetobacter baumannii [10])?
Answer: Its MIC is > 128 µg/mL.

Question: What about the MIC (Acinetobacter baumannii [11]) of the same compound?
Answer: The MIC was 32 µg/mL (≈ 96.6 µM).

Question: And the MIC (Acinetobacter baumannii [12])?
Answer: The MIC was > 128 µg/mL.

Question: What about the MIC (Acinetobacter baumannii [13]) of the same compound?
Answer: The MIC was 16 µg/mL (≈ 48.3 µM).

Question: And the MIC (Acinetobacter baumannii [14])?
Answer: The MIC was > 128 µg/mL.

Question: What about the MIC (Acinetobacter baumannii [15]) of the same compound?
Answer: The MIC was 2 µg/mL (≈ 6.04 µM).

Question: What about the MIC (Acinetobacter baumannii [16]) of the same compound?
Answer: Its MIC is 128 µg/mL (≈ 386 µM).

Question: What about the MIC (Acinetobacter baumannii [17]) of the same compound?
Answer: The MIC was 4 µg/mL (≈ 12.1 µM).

Question: What about the MIC (Acinetobacter baumannii [18]) of the same compound?
Answer: Its MIC is > 128 µg/mL.

Question: And the MIC (Acinetobacter baumannii [19])?
Answer: Its MIC is 1 µg/mL (≈ 3.02 µM).

Question: What about the MIC (Acinetobacter baumannii [20]) of the same compound?
Answer: The MIC was 0.06 µg/mL (≈ 0.181 µM).

Question: And the MIC (Acinetobacter baumannii [21])?
Answer: Its MIC is 2 µg/mL (≈ 6.04 µM).

Question: What about the MIC (Acinetobacter baumannii [22]) of the same compound?
Answer: The MIC was 8 µg/mL (≈ 24.1 µM).

Question: What about the MIC (Acinetobacter baumannii [23]) of the same compound?
Answer: Its MIC is 128 µg/mL (≈ 386 µM).

Question: And the MIC (Acinetobacter baumannii [24])?
Answer: Its MIC is > 128 µg/mL.

Question: And the MIC (Acinetobacter baumannii [25])?
Answer: The MIC was > 128 µg/mL.

Question: And the MIC (Acinetobacter baumannii [26])?
Answer: The MIC was 4 µg/mL (≈ 12.1 µM).

Question: And the MIC (Acinetobacter baumannii [27])?
Answer: The MIC was 128 µg/mL (≈ 386 µM).

Question: And the MIC (Acinetobacter baumannii [28])?
Answer: The MIC was 2 µg/mL (≈ 6.04 µM).

Question: What about the MIC (Acinetobacter baumannii [29]) of the same compound?
Answer: Its MIC is 0.5 µg/mL (≈ 1.51 µM).

Question: And the MIC (Acinetobacter baumannii [30])?
Answer: Its MIC is 128 µg/mL (≈ 386 µM).

Question: What about the MIC (Acinetobacter baumannii [31]) of the same compound?
Answer: Its MIC is 0.25 µg/mL (≈ 0.754 µM).

Question: What about the MIC (Acinetobacter baumannii [32]) of the same compound?
Answer: Its MIC is 32 µg/mL (≈ 96.6 µM).

Question: What about the MIC (Acinetobacter baumannii [33]) of the same compound?
Answer: The MIC was 32 µg/mL (≈ 96.6 µM).

Question: And the MIC (Acinetobacter baumannii [34])?
Answer: Its MIC is 4 µg/mL (≈ 12.1 µM).

Question: What about the MIC (Acinetobacter baumannii [35]) of the same compound?
Answer: Its MIC is 128 µg/mL (≈ 386 µM).

Question: What about the MIC (Acinetobacter baumannii [36]) of the same compound?
Answer: Its MIC is 4 µg/mL (≈ 12.1 µM).

Question: What about the MIC (Acinetobacter baumannii [37]) of the same compound?
Answer: Its MIC is 32 µg/mL (≈ 96.6 µM).

Question: And the MIC (Acinetobacter baumannii [38])?
Answer: The MIC was 0.5 µg/mL (≈ 1.51 µM).

Question: And the MIC (Acinetobacter baumannii [39])?
Answer: Its MIC is 0.12 µg/mL (≈ 0.362 µM).

Question: What about the MIC (Acinetobacter baumannii [40]) of the same compound?
Answer: Its MIC is > 128 µg/mL.

Question: And the MIC (Acinetobacter baumannii [41])?
Answer: The MIC was 128 µg/mL (≈ 386 µM).

Question: And the MIC (Acinetobacter baumannii [42])?
Answer: The MIC was 4 µg/mL (≈ 12.1 µM).
